Key:
[1] = test system: 1A9; assay: Relative resistance, IC50 for 1A9-A8 A8 T-beta-274I mutant/IC50 for 1A9; type: functional, Homo sapiens
[2] = test system: 1A9/ptx-10; assay: Inhibition of growth in paclitaxel resistant 1A9-PTX10 F-beta-270V mutant cell line after 72 hrs by SRB assay; type: functional, cell-based; conditions: Homo sapiens, 1A9/ptx-10, 72 h
[3] = test system: PC-3; assay: Cytotoxicity against PC3 cell line by MTT assay; type: cell-based; conditions: Homo sapiens
[4] = molecular target: Tubulin (Homo sapiens) (UniProt P68371+Q9H4B7+P0DPH7+P68366+Q13509+Q71U36+P04350+Q3ZCM7+P07437+P68363+Q9BQE3+Q6PEY2+Q13885+Q9BVA1+Q9BUF5); assay: Induction of GTP-tubulin polymerization; type: protein-complex assay
Method in brief: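 ED50 for induction of tubulin assembly, read by light scattering at 350 nm or by fluorescence in a 96-well format. GTP-tubulin was used unless otherwise stated. Some samples were run with GDP-tubulin and normalized to the GTP-tubulin scale. Some values are single determinations.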

[5] = test system: 1A9/ptx-10; assay: Relative resistance, IC50 for 1A9-PTX10 F-beta-270V mutant/IC50 for 1A9; type: functional, Homo sapiens
[6] = Inhibition of growth in epothilone A resistant 1A9-A8 T-beta-274I mutant cell line after 72 hrs by SRB assay; type: functional, cell-based; conditions: Homo sapiens, 1A9, 72 h
[7] = test system: 1A9; assay: Inhibition of growth in 1A9 cell line after 72 hrs; type: functional, cell-based; conditions: Homo sapiens, 1A9, 72 h
[8] = test system: A2780; assay: Cytotoxicity against A2780 cell line; type: cell-based; conditions: Homo sapiens

Row | Compound | Ratio IC50 [1] | IC50 [2] | IC50 [3] | ED50 [4] | Ratio IC50 [5] | IC50 [6] | IC50 [7] | IC50 [8]
1 | CC(=O)O[C@H]1C(=O)[C@]2(C)C(O)C[C@H]3OC[C@]34OC(=O)/C=C\Cc3ccccc3[C@H](NC(=O)c3ccccc3)[C@@H](O)C(=O)O[C@H]3C[C@@](O)([C@@H](OC(=O)c5ccccc5)[C@H]42)C(C)(C)C1=C3C (stereo not given in full) | 0.84 | 0.13 nM | 2.5 nM | 300 nM | 1.8 | 0.27 nM | 0.32 nM | 0.3 nM
2 | CC(=O)O[C@H]1C(=O)[C@@]2(C)[C@@H]3[C@H](OC(=O)c4ccccc4)[C@]4(O)C[C@H](OC(=O)[C@H](O)[C@@H](NC(=O)c5ccccc5)c5ccccc5OCC/C=C/C(=O)O[C@]35CO[C@@H]5C[C@@H]2O)C(C)=C1C4(C)C | 3.8 | 157 nM | 16 nM | 670 nM | 9.2 | 46.4 nM | 12.2 nM | 20 nM
3 | C=CCCC(=O)O[C@@]12CO[C@@H]1C[C@H](O)[C@@]1(C)C(=O)[C@H](OC(C)=O)C3=C(C)[C@@H](OC(=O)[C@H](O)[C@@H](NC(=O)c4ccccc4)c4ccccc4OCC=C)C[C@@](O)([C@@H](OC(=O)c4ccccc4)[C@H]21)C3(C)C | 82 | 65 nM | 128 nM | 420 nM | 18 | 148 nM | 1.8 nM | 770 nM
4 | C=CCCC(=O)O[C@@]12CO[C@@H]1C[C@H](O)[C@@]1(C)C(=O)[C@H](OC(C)=O)C3=C(C)[C@@H](OC(=O)[C@H](O)[C@@H](NC(=O)c4ccccc4)c4cccc(C=C)c4)C[C@@](O)([C@@H](OC(=O)c4ccccc4)[C@H]21)C3(C)C | 10 | 42 nM | 55 nM | 490 nM | 5.5 | 137 nM | 13.7 nM | 350 nM
5 | CC(=O)O[C@H]1C(=O)[C@@]2(C)[C@@H]3[C@H](OC(=O)c4ccccc4)[C@]4(O)C[C@H](OC(=O)[C@H](O)[C@@H](NC(=O)c5ccccc5)c5ccccc5OC/C=C\C(=O)O[C@]35CO[C@@H]5C[C@@H]2O)C(C)=C1C4(C)C | 3.8 | 126 nM | 15 nM | 280 nM | 17 | 26.5 nM | 7 nM | 14.5 nM
6 | CC(=O)O[C@H]1C(=O)[C@@]2(C)[C@@H]3[C@H](OC(=O)c4ccccc4)[C@]4(O)C[C@H](OC(=O)[C@H](O)[C@@H](NC(=O)c5ccccc5)c5cccc(c5)OC/C=C/CCC(=O)O[C@]35CO[C@@H]5C[C@@H]2O)C(C)=C1C4(C)C | >12 | 196 nM | – | – | 6.3 | > 300 nM | 24.6 nM | 650 nM
7 | CC(=O)O[C@H]1C(=O)[C@@]2(C)[C@@H]3[C@H](OC(=O)c4ccccc4)[C@]4(O)C[C@H](OC(=O)[C@H](O)[C@@H](NC(=O)c5ccccc5)c5ccccc5OCCCC(=O)O[C@]35CO[C@@H]5C[C@@H]2O)C(C)=C1C4(C)C | 3.5 | 35.9 nM | 50 nM | 830 nM | 1.8 | 66.5 nM | 18.9 nM | 18.5 nM
8 | CC(=O)O[C@H]1C(=O)[C@@]2(C)[C@@H]3[C@H](OC(=O)c4ccccc4)[C@]4(O)C[C@H](OC(=O)[C@H](O)[C@@H](NC(=O)c5ccccc5)c5cccc(c5)/C=C/CCC(=O)O[C@]35CO[C@@H]5C[C@@H]2O)C(C)=C1C4(C)C | >23 | 157 nM | 34 nM | 1600 nM | 21 | > 300 nM | 12.9 nM | 680 nM
9 | CC(=O)O[C@H]1C(=O)[C@@]2(C)[C@@H]3[C@H](OC(=O)c4ccccc4)[C@]4(O)C[C@H](OC(=O)[C@H](O)[C@@H](NC(=O)c5ccccc5)c5ccccc5CCCC(=O)O[C@]35CO[C@@H]5C[C@@H]2O)C(C)=C1C4(C)C | 6.3 | 1.03 nM | 2.4 nM | 210 nM | 12 | 0.44 nM | 0.07 nM | 0.5 nM

Reference: ChEMBL document CHEMBL1141391 (J Med Chem, 2007)
